From PubChem
An excerpt weighted towards active compounds, which were near 1.9% of everything screened.
MIN6 prolif: MIN6 beta-cell proliferation induction | 330,000 tested, 0.29% active | proliferation, % at 10 µM | MIN6 cells proliferation, ATPlite luminescence, 48 h; cells starved in 0.2% serum; 100% = growth in 10% serum | AID 2380;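 active = compounds whose signal lies at least 3.5 SD above the mean of all wells on their plate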;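 also: 0% = DMSO-treated cells in low-serum medium and 100% = 10% serum control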
Rce1 inh: inhibitors of yeast Ras-converting enzyme | Q03530 | yeast membranes, quenched prenylated peptide cleavage fluorescence | calls only | 290,000 tested, 0.27% active;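 active = fall in fluorescence gain of 50% or more versus controls, with final raw signal at or below 3038400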;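 also: plate controls were neutral control wells for no effect and wells lacking membranes for full effect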
Target sequence (Q03530 whole entry, looked up): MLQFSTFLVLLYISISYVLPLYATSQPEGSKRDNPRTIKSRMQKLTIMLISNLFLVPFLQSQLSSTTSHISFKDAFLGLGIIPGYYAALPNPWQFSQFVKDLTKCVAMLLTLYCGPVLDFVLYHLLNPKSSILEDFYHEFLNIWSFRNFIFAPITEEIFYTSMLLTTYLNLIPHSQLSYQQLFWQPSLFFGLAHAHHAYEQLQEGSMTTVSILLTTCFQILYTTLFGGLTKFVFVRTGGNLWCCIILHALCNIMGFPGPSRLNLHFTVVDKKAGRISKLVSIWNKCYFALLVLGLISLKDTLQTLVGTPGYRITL
KLK7 zymogen act: proKLK7 (human) activation, primary screen; P49862; purified proKLK7, EDANS-DABCYL substrate fluorescence; 100% is mature enzyme control, 0% vehicle; activation, % at 7 µM; 370,000 tested, 0.9% active; AID 652039;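 active = activation above the mean of all tested compounds plus 3 SD, computed per campaign excluding outliers beyond control limits, cut at about 13% in these data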
Target sequence (P49862 whole entry, looked up): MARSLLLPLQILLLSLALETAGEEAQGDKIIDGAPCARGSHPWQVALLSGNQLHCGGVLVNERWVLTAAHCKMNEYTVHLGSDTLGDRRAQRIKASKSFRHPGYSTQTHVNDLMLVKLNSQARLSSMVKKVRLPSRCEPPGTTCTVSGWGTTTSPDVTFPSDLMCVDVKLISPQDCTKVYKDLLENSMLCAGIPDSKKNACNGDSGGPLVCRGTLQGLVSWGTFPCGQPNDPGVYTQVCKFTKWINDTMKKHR
Yeast superoxide: yeast age-related superoxide inhibition as caloric restriction mimetic; S. cerevisiae aged cells, superoxide DHE fluorescence; hits give low values; superoxide response (% of plate mean), % at 10 µM; 330,000 tested, 0.18% active;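 active = superoxide response under a set limit, about three screen SD below normal, cut at about 65% in these data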;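 also: yeast aged for seven days with compound at 30 °C before DHE staining; 100% = average MFI of all compound-treated wells on the plate with controls excluded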
V-ATPase pHluor: regulators of yeast V-ATPase proton transport; 350,000 tested, 0.37% active; S. cerevisiae, pHLuorin cytosolic pH fluorescence; response, % at 10 µM; in the data active = response mostly above about 7.3%, no sharp cut-off; inactive = mostly below about 5.4%; also: actives read high
T cell HTS: modulates CD8 T cell binding to vesicles | 330,000 tested, 0.068% active | response (vesicle binding), % at 7 µM | 2C CD8+ T cell-vesicle binding, flow cytometry; hits give low values;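 active = response, share of CD8 T cells binding vesicles, and their 90th percentile fluorescence all below set limits, cut at about 80% in these data, passing the limit was not always enough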;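 also: values below 100% mean blocked vesicle binding to the CD8+ T cells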
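System: murine 2C transgenic CD8+ T lymphocytes; also added: QL9-loaded Drosophila micro-vesicles; times: binding 1.5 h at 37 °C; measured by: flow cytometry, PE anti-B7-1 (FL2) versus Alexa647 anti-CD8 (FL8), PFA-fixed; control set: Peptide-free naked vesicles (low) and QL9 vesicles with 0.7% DMSO vehicle (high)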
V-ATPase pH SP: modulates yeast V-ATPase proton transport; response, % at 10 µM; shares compounds with V-ATPase pHluor; AID 602197; 980 tested, 2% active; S. cerevisiae pHLuorin cytosolic pH; in the data active = response above about 24%;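 also: plate controls were vehicle wells for no effect and positive control wells for full effect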
Active calls of the source: *.

How did Cc1ccccc1NC(=O)CSc1nnc2ccc(-c3cccnc3)nn12 do in these assays?
MIN6 prolif: -4.6; Rce1 inh: inactive; KLK7 zymogen act: 0.5; Yeast superoxide: 104.2; V-ATPase pHluor: 10.4*; T cell HTS: 316.8; V-ATPase pH SP: 4.9

What do the screens show for `Cc1sc(-c2ccncc2)nc1OC(=O)c1ccc(Cl)cc1`?
MIN6 prolif: -4.8; Rce1 inh: inactive; KLK7 zymogen act: 8.0; Yeast superoxide: 107.4; V-ATPase pHluor: -1.1; T cell HTS: 303.5

Results for CCCCCN(C(=O)CCC(=O)OCc1ccccc1C)c1c(N)n(CCCC)c(=O)[nH]c1=O ?
MIN6 prolif: -2.7; Rce1 inh: inactive; KLK7 zymogen act: 0.2; Yeast superoxide: 107.8; V-ATPase pHluor: 0.9; T cell HTS: 215.6

What do the screens show for `CCCCCn1nc(C(=O)N(CC(C)C)c2c(N)n(CCCC)c(=O)[nH]c2=O)c2ccccc2c1=O`?
MIN6 prolif: -7.4; Rce1 inh: inactive; KLK7 zymogen act: -0.9; Yeast superoxide: 89.1; V-ATPase pHluor: 21.7*; T cell HTS: 290.3; V-ATPase pH SP: 0.5

What do the screens show for `NS(=O)(=O)c1cccc(NC(=O)CSc2nnc(-c3ccccc3)o2)c1`?
MIN6 prolif: -4.1; KLK7 zymogen act: 0.1; Yeast superoxide: 103.9; V-ATPase pHluor: -8.6; T cell HTS: 307.7; V-ATPase pH SP: 0.0

How did COc1cc(/C=C/CNC[C@H]2O[C@@H](n3ccc(N)nc3=O)[C@H](O)[C@@H]2O)ccc1O do in these assays?
KLK7 zymogen act: -0.4; V-ATPase pHluor: -1.6

What do the screens show for `C/C(CC(=O)Nc1ccc2ccccc2c1)=N\NC(=O)c1cnccn1`?
MIN6 prolif: -2.6; Rce1 inh: inactive; KLK7 zymogen act: -0.9; Yeast superoxide: 89.5; V-ATPase pHluor: -3.1; T cell HTS: 307.1

What do the screens show for `CSCCC(NC(=O)c1ccccc1)C(=O)N1CC=C(c2ccccc2)CC1` (stereo unspecified)?
MIN6 prolif: 1.1; Rce1 inh: inactive; KLK7 zymogen act: 0.8; Yeast superoxide: 93.5; V-ATPase pHluor: 9.3*; T cell HTS: 0.0; V-ATPase pH SP: -0.2

What do the screens show for `C[C@H](CO)N1C[C@H](C)[C@@H](CN(C)C(=O)Cc2ccccc2)OCc2cn(nn2)CCCC1=O`?
KLK7 zymogen act: 0.5

How did CCOc1ccccc1-n1c(SCC(=O)N(C(C)C)C(C)C)nnc1-c1cccnc1 do in these assays?
MIN6 prolif: 2.3; Rce1 inh: inactive; KLK7 zymogen act: 0.2; Yeast superoxide: 101.0; V-ATPase pHluor: 18.2*; T cell HTS: 231.3; V-ATPase pH SP: -5.1

What do the screens show for `O=c1ccc(OCCOc2ccccc2)nn1-c1ccccc1`?
MIN6 prolif: 0.0; Rce1 inh: inactive; KLK7 zymogen act: -0.3; Yeast superoxide: 88.2; V-ATPase pHluor: 14.7*; T cell HTS: 366.0; V-ATPase pH SP: 6.5

What do the screens show for `Cn1nc(NC(=O)C(C)(C)C)c2c(F)cccc21`?
MIN6 prolif: 0.0; Rce1 inh: inactive; KLK7 zymogen act: 0.4; Yeast superoxide: 89.7; V-ATPase pHluor: 11.9*; T cell HTS: 125.2; V-ATPase pH SP: 1.2

What do the screens show for `COC(C[C@@H](O)C[C@H](O)COCc1ccccc1)OC`?
MIN6 prolif: 1.0; Rce1 inh: inactive; KLK7 zymogen act: -0.2; V-ATPase pHluor: 31.0*; V-ATPase pH SP: -1.3

What do the screens show for `C/C(CC(=O)Nc1ccccn1)=N\NC(=O)c1cnccn1`?
MIN6 prolif: -0.1; Rce1 inh: inactive; KLK7 zymogen act: -2.3; Yeast superoxide: 89.0; V-ATPase pHluor: 15.8*; T cell HTS: 142.4; V-ATPase pH SP: 3.9

Results for Cc1ccc(C(=O)CCC(=O)NC2=NCCS2)cc1 ?
MIN6 prolif: -3.7; KLK7 zymogen act: -0.2; Yeast superoxide: 82.1; V-ATPase pHluor: 1.9; T cell HTS: 233.2; V-ATPase pH SP: -1.8

Results for CCc1nc2c(C#N)c(-c3ccc(Cl)cc3)ccn2n1 ?
MIN6 prolif: 2.5; Rce1 inh: inactive; KLK7 zymogen act: -1.6; Yeast superoxide: 95.9; V-ATPase pHluor: 0.2; T cell HTS: 151.6

What do the screens show for `CCOC(=O)N1CCN(C(=O)c2ccc3c(c2)N(Cc2ccc(F)cc2)CCS3)CC1`?
MIN6 prolif: -5.2; Rce1 inh: inactive; KLK7 zymogen act: 9.0; Yeast superoxide: 103.9; V-ATPase pHluor: 1.8; T cell HTS: 369.5

What do the screens show for `COc1ccc(COC(=O)C2CCN(S(=O)(=O)c3ccc(C)cc3)CC2)cc1`?
MIN6 prolif: -1.4; Rce1 inh: inactive; KLK7 zymogen act: 0.6; Yeast superoxide: 93.0; V-ATPase pHluor: 7.0; T cell HTS: 251.7

Results for CN=C1c2cc3cc(OC)ccc3n2CCN1C ?
MIN6 prolif: -1.2; Rce1 inh: inactive; KLK7 zymogen act: 1.2; Yeast superoxide: 97.9; V-ATPase pHluor: 2.9; T cell HTS: 453.6

How did N#Cc1c2c(c(NCCOCCO)n3c1nc1ccccc13)CCCC2 do in these assays?
MIN6 prolif: 1.5; Rce1 inh: inactive; KLK7 zymogen act: 6.3; Yeast superoxide: 122.3; V-ATPase pHluor: 2.1; T cell HTS: 813.8

Results for CC1(C)CC(=O)C2=C(C1)OC(N)=C(C#N)C2c1ccccc1 (stereo unspecified) ?
MIN6 prolif: 0.9; Rce1 inh: inactive; KLK7 zymogen act: -0.2; Yeast superoxide: 100.8; V-ATPase pHluor: -2.2; T cell HTS: 403.5

Results for O=C1C(C=NC2CC2)=C(O)c2ccccc21 ?
MIN6 prolif: -5.4; Rce1 inh: inactive; KLK7 zymogen act: -0.3; Yeast superoxide: 86.8; V-ATPase pHluor: 9.8*; T cell HTS: 386.3; V-ATPase pH SP: 0.3

What do the screens show for `CCS(=O)c1scc(-c2ccc(Cl)cc2)c1C#N` (stereo unspecified)?
MIN6 prolif: -0.3; Rce1 inh: inactive; KLK7 zymogen act: -0.3; Yeast superoxide: 104.2; V-ATPase pHluor: 9.0*; T cell HTS: 559.1; V-ATPase pH SP: -0.3

Results for COc1cccc(-n2c(CCn3nc(C)c([N+](=O)[O-])c3C)n[nH]c2=S)c1 ?
MIN6 prolif: 2.1; Rce1 inh: inactive; KLK7 zymogen act: -0.1; Yeast superoxide: 93.7; V-ATPase pHluor: 9.7*; T cell HTS: 238.0; V-ATPase pH SP: -2.4

What do the screens show for `CCOc1nc2ccccc2cc1/C=C/C(=O)O`?
MIN6 prolif: -2.5; Rce1 inh: inactive; KLK7 zymogen act: 3.0; Yeast superoxide: 109.7; V-ATPase pHluor: 0.3; T cell HTS: 118.2

How did C#CCSc1nnc(-c2cccc3ccccc23)o1 do in these assays?
MIN6 prolif: 1.1; Rce1 inh: inactive; KLK7 zymogen act: 0.1; Yeast superoxide: 94.7; V-ATPase pHluor: -2.6; T cell HTS: 132.6

What do the screens show for `O=C1NC(=O)N2CCSC2(Cc2ccccc2)N1` (stereo unspecified)?
KLK7 zymogen act: -1.1; V-ATPase pHluor: 0.4

Results for c1csc(-c2nc3nc4ccccc4nc3n2Cc2ccc3c(c2)OCO3)c1 ?
MIN6 prolif: -2.8; KLK7 zymogen act: -0.2; Yeast superoxide: 113.2; V-ATPase pHluor: 1.7; T cell HTS: 316.4

How did O=C(NCCN1C(=O)S/C(=C\c2ccc(Cl)cc2)C1=O)c1ccc(F)c(S(=O)(=O)N2CCOCC2)c1 do in these assays?
MIN6 prolif: -0.4; Rce1 inh: inactive; KLK7 zymogen act: 0.8; Yeast superoxide: 98.3; V-ATPase pHluor: 9.5*; T cell HTS: 284.4; V-ATPase pH SP: -2.0
